In ChEMBL document CHEMBL3272050, “Prostaglandin prodrugs. 5.1 Prostaglandin E2 ethylene ketal” (J Med Chem, 1977):
Blank lines part the entries; values can stand above or below the molecule they belong to. Calls of active or inactive are those of the source. The calls are words filed in the database; no cut-off is given here.

How the values were obtained:
Rhesus monkey [1] = assay: Increase of uterine contractions in rhesus monkey at 16.87 mg, po administered on 100th day of pregnancy; format: functional, organism-based; conditions: Macaca mulatta
In short: (§1)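 Female rhesus monkeys on day 100 of pregnancy received an oral dose of 5.62 or 16.87 mg in 0.1 M THAM buffer, pH 8.5. Uterine contraction frequency and amplitude (mmHg) were recorded through an open-ended catheter in the amniotic cavity and compared with pretreatment activity.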

Rhesus monkey [2] = assay: Increase of uterine contractions in rhesus monkey at 5.62 mg, po administered on 100th day of pregnancy; format: functional, organism-based; conditions: Macaca mulatta; in short: as §1
Rhesus monkey [3] = assay: Increase of amplitude of uterine contractions in rhesus monkey at 16.87 mg, po administered on 100th day of pregnancy; format: functional, organism-based; conditions: Macaca mulatta; in short: as §1
[4] = Chemical stability of the compound assessed as formation of prostaglandin E2 at 6.31 x 10^-4 M at pH 2.08 at 25 degC by HPLC analysis; format: physicochemical; conditions: buffer, pH 2.08, 631 µM
In short: (§2)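 Ketal incubated at 25 ± 0.5 °C, pH 2.0–6.5, in 0.1 M buffers (HCl, chloroacetic, acetic, succinic, phosphoric) with ionic strength set to 0.10 M by KCl. Initial ketal was 0.25 mg/mL at pH 2.0–3.5 and 0.50 mg/mL at pH 4.5–6.5. Timed aliquots were EtOAc-extracted for HPLC at 263 nm, quantified by peak-area ratios against calibration mixtures, and first-order rate constants fitted.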

[5] = Chemical stability of the compound assessed as formation of prostaglandin E2 at 12.61 x 10^-4 M at pH 6.50 at 25 degC by HPLC analysis; format: physicochemical; conditions: buffer, pH 6.5, 1261 µM; in short: as §2
[6] = Chemical stability of the compound assessed as formation of prostaglandin E2 at 6.31 x 10^-4 M at pH 2.99 at 25 degC by HPLC analysis; format: physicochemical; conditions: buffer, pH 2.99, 631 µM; in short: as §2
[7] = Chemical stability of the compound assessed as formation of prostaglandin E2 at pH 2.08 to 6.50 at 25 degC by HPLC analysis; format: physicochemical; conditions: buffer; in short: as §2
Rhesus monkey [8] = assay: Increase of uterine motility in rhesus monkey at 5.62 mg, po administered on 100th day of pregnancy; format: functional, organism-based; conditions: Macaca mulatta; in short: as §1
[9] = Chemical stability of the compound assessed as formation of prostaglandin E2 at 12.61 x 10^-4 M at pH 4.53 at 25 degC by HPLC analysis; format: physicochemical; conditions: buffer, pH 4.53, 1261 µM; in short: as §2
Rhesus monkey [10] = assay: Increase of amplitude of uterine contractions in rhesus monkey at 5.62 mg, po administered on 100th day of pregnancy; format: functional, Macaca mulatta; in short: as §1
[11] = Drug metabolism assessed as disappearance of compound at pH 3.5 at 25 degC by HPLC analysis; format: physicochemical; conditions: read-out: Drug metabolism; in short: as §2
[12] = Chemical stability of the compound assessed as half life of formation of prostaglandin E2 at pH 2 at 25 degC by HPLC analysis; format: physicochemical; conditions: buffer; in short: as §2
[13] = Chemical stability of the compound assessed as formation of prostaglandin E2 at 6.31 x 10^-4 M at pH 3.50 at 25 degC by HPLC analysis; format: physicochemical; conditions: buffer, pH 3.5, 631 µM; in short: as §2
[14] = Chemical stability of the compound assessed as formation of prostaglandin E2 at 12.61 x 10^-4 M at pH 5.50 at 25 degC by HPLC analysis; format: physicochemical; conditions: buffer, pH 5.5, 1261 µM; in short: as §2
[15] = Chemical stability of the compound assessed as formation of prostaglandin A2 at pH 6.50; format: physicochemical; conditions: buffer, pH 6.5
[16] = Chemical stability of the compound assessed as formation of prostaglandin A2 at pH 3.50; format: physicochemical; conditions: buffer, pH 3.5
[17] = Chemical stability of the compound assessed as formation of prostaglandin A2 at 12.61 x 10^-4 M at pH 4.53 at 25 degC by HPLC analysis; format: physicochemical; conditions: buffer, pH 4.53, 1261 µM; in short: as §2
[18] = Chemical stability of the compound assessed as formation of prostaglandin A2 at pH 2.99; format: physicochemical; conditions: buffer
[19] = Chemical stability of the compound assessed as half life of formation of prostaglandin A2 at pH 2 at 25 degC by HPLC analysis; format: physicochemical; conditions: buffer; in short: as §2
[20] = Chemical stability of the compound assessed as formation of prostaglandin A2 at pH 2.08; format: physicochemical; conditions: buffer
[21] = Chemical stability of the compound assessed as formation of prostaglandin A2 at 6.31 x 10^-4 M at pH 3.50 at 25 degC by HPLC analysis; format: physicochemical; conditions: buffer, pH 3.5, 631 µM; in short: as §2
[22] = Chemical stability of the compound assessed as formation of prostaglandin A2 at pH 5.50; format: physicochemical; conditions: buffer, pH 5.5
[23] = Chemical stability of the compound assessed as formation of prostaglandin A2 at pH 4.53; format: physicochemical; conditions: buffer

- K [4]: 1.93 ×10⁻⁴ /s
- K [5]: 2.58 ×10⁻⁸ /s
- K [6]: 2.29 ×10⁻⁵ /s
- K [7]: 2.24 ×10⁻² /s/M
- K [9]: 7.61 ×10⁻⁷ /s
- degraded [11]: 70%
- t1/2 [12]: 1 h
- K [13]: 5.78 ×10⁻⁶ /s
- K [14]: 1.71 ×10⁻⁷ /s
SMILES: CCCCC[C@H](O)/C=C/[C@H]1[C@H](O)CC2(OCCO2)[C@@H]1C/C=C\CCCC(=O)O
- Activity (Rhesus monkey [1]): Active
- Activity (Rhesus monkey [2]): Active
- Activity (Rhesus monkey [3]): Active
- Activity (Rhesus monkey [8]): Active
- Activity (Rhesus monkey [10]): 7 mmHg

- K [15]: 5.3 ×10⁻⁷ /s
- K [16]: 2.3 ×10⁻⁷ /s
- K [17]: 3.36 ×10⁻⁷ /s
- K [18]: 2.8 ×10⁻⁷ /s
- t1/2 [19]: 336 h
- K [20]: 5.8 ×10⁻⁷ /s
- K [21]: 5.8 ×10⁻⁷ /s
- K [22]: 4 ×10⁻⁷ /s
- K [23]: 3.1 ×10⁻⁷ /s
SMILES: CCCCC[C@H](O)/C=C/[C@H]1[C@H](O)CC(=O)[C@@H]1C/C=C\CCCC(=O)O [DINOPROSTONE]
